In brackets after ≈: the same amount, converted by molar mass.
Assays:
[1] = Permeability of the compound by PAMPA; type: ADME; conditions: read-out: permeability
[2] = molecular target: T1, Inhibitor of nuclear factor kappa-B kinase subunit beta (Homo sapiens, UniProt O14920); assay: Inhibition of IKKbeta in human CD14-positive monocytes assessed as reduction in LPS-stimulated TNFalpha secretion preincubated for 30 mins followed by LPS stimulation and measured after 24 hrs by Alpha screen assay; type: cell-based
T1 sequence (O14920 whole entry): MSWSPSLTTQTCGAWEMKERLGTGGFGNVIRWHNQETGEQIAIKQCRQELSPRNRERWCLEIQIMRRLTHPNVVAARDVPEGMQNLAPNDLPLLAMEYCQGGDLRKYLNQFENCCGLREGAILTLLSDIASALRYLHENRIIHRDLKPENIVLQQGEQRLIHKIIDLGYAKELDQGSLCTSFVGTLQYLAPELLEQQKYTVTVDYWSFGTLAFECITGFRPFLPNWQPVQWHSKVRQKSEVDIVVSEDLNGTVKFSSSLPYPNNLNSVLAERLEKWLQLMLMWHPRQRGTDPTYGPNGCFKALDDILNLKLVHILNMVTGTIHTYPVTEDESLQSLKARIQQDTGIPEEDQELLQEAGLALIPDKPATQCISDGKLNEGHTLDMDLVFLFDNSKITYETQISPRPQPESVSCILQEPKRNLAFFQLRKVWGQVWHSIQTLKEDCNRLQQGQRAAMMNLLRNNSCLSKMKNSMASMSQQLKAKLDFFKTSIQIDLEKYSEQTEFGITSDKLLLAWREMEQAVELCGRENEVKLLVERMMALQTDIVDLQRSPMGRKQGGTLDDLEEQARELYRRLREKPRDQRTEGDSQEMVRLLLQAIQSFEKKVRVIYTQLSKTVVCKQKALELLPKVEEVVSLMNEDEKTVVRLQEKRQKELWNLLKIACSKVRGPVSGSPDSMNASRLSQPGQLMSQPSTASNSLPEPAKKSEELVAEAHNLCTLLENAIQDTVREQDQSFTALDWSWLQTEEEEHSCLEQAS

[3] = molecular target: T1, Inhibitor of nuclear factor kappa-B kinase subunit beta; assay: Inhibition of recombinant human C-terminal GST-tagged IKKbeta (1 to 737 residues) expressed in baculovirus expression system using GST-IkBalpha substrate measured after 30 mins by TR-FRET assay
Procedure, shortened: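 IKK pIC50 values are the mean of more than 2 determinations unless noted otherwise. Compounds were tested as racemic mixtures.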

[4] = Kinetic aqueous solubility of the compound by UV-HPLC analysis; type: physicochemical; conditions: buffer; read-out: Kinetic_solubility
[5] = Volume of distribution at steady state in Sprague-Dawley rat at 2 mg/kg, po or 1 mg/kg, iv; type: ADME, organism-based; conditions: in vivo, read-out: Vdss
Procedure, shortened: (§1)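 Male Sprague Dawley rats, n=2 (n=3 for one compound). The i.v. leg used 5% DMSO with 20% Cavitron and the oral leg 5% DMSO with 6% Cavitron. Oral doses were 2 mg/kg, or 2.1 mg/kg where stated. The i.v. dose was 1 mg/kg. Clearance is plasma clearance.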

[6] = Half life in Sprague-Dawley rat at 2 mg/kg, po or 1 mg/kg, iv; type: ADME, organism-based; conditions: in vivo; procedure, shortened: as §1
[7] = Oral bioavailability in Sprague-Dawley rat at 2 mg/kg; type: ADME, organism-based; conditions: in vivo; procedure, shortened: as §1
[8] = AUC in Sprague-Dawley rat at 2 mg/kg, po; type: ADME, organism-based; conditions: in vivo; procedure, shortened: as §1
[9] = Plasma clearance in Sprague-Dawley rat at 2 mg/kg, po or 1 mg/kg, iv; type: ADME, organism-based; procedure, shortened: as §1
Rattus norvegicus [10] = assay: (§2) Antiinflammatory activity in LPS-induced rat neutrophilia model assessed as inhibition of LPS-induced increase in neutrophils in bronchoalveolar lavage at 100 umol/kg, po administered 30 mins prior to 20 mins nebulized LPS challenge and measured after 4 hrs by diff quick staining based hemocytometric method relative to control; type: functional
Rattus norvegicus [11] = assay: as §2, with “50” for “100”; type: functional
[12] = Kinetic aqueous solubility of the compound by chemiluminescent nitrogen detection assay; type: physicochemical; conditions: buffer; read-out: Kinetic_solubility
[13] = AUC in Beagle dog at 2.03 mg/kg, po; type: ADME, organism-based, Canis lupus familiaris; conditions: in vivo
Procedure, shortened: (§3)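 Male Beagle dogs, n=3. Vehicles were 5% DMSO with 20% Cavitron for i.v. dosing at 1.11 mg/kg and 5% DMSO with 6% Cavitron for oral dosing at 2.03 mg/kg. Derived values were plasma clearance, steady-state volume of distribution, half-life and oral bioavailability.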

Canis familiaris = assay: Anti-inflammatory activity in inhaled LPS-induced Beagle dog lung neutrophilia model assessed as inhibition of LPS-induced increase in neutrophils in bronchoalveolar lavage administered orally 30 mins prior to LPS instillation and measured after […] by diff quick staining based hemocytometric method; type: functional; conditions: Canis lupus familiaris, po
[14] = Half life in Beagle dog at 2.03 mg/kg, po or 1.11 mg/kg, iv; type: ADME, organism-based, Canis lupus familiaris; conditions: in vivo; procedure, shortened: as §3
[15] = Volume of distribution at steady state in Beagle dog at 2.03 mg/kg, po or 1.11 mg/kg, iv; type: ADME, organism-based, Canis lupus familiaris; conditions: in vivo, read-out: Vdss; procedure, shortened: as §3
[16] = Plasma clearance in Beagle dog at 2.03 mg/kg, po or 1.11 mg/kg, iv; type: ADME, organism-based, Canis lupus familiaris; procedure, shortened: as §3
[17] = Oral bioavailability in Beagle dog at 2.03 mg/kg; type: ADME, organism-based, Canis lupus familiaris; conditions: in vivo; procedure, shortened: as §3
Rattus norvegicus [18] = assay: Anti-inflammatory activity in LPS-induced Lewis rat inflammation model assessed as inhibition of LPS-induced TNFalpha secretion in blood administered orally 30 mins prior to LPS challenge and measured after 2 hrs by ELISA; type: functional; conditions: po

Row | Papp [1] | IC50 [2] | IC50 [3] | solubility kinetic [4] | Vd [5] | half-life [6] | bioavailability [7] | AUC [8] | clearance [9] | Compound | other results
1 | 20 ×10⁻⁶ cm/s | 190 nM | 15.8 nM | 173 µM (≈ 85.9 µg/mL) | – | – | – | – | – | CCN(CC)CCCS(=O)(=O)N1CCC(c2c[nH]c3c(C(N)=O)cc(-c4ccccc4)cc23)CC1 | –
2 | – | – | 79.4 nM | – | – | – | – | – | – | NC(=O)c1cc(-c2ccccc2)cc2c([C@@H]3C[C@H]4CC[C@@H](C3)S4(=O)=O)c[nH]c12 | –
3 | 28 ×10⁻⁶ cm/s | 50 to 810 nM | 12.6 nM | – | 3.7 L/kg | 2.2 h | 47.4% | 1270 ng·h/mL | 23.5 mL/min/kg | NC(=O)c1cc(-c2ccc(F)cc2)cc2c(C3CCS(=O)(=O)CC3)c[nH]c12 | –
4 | 25 ×10⁻⁶ cm/s | 190 nM | – | – | 1 L/kg | 1.15 h | 58% | 1220 ng·h/mL | 16 mL/min/kg | CCS(=O)(=O)N1CCC(c2c[nH]c3c(C(N)=O)cc(-c4ccccc4)cc23)CC1 | inhibition in vivo at 100 µmol/kg (Rattus norvegicus [10]): 30%
5 | – | – | 501 nM | – | – | – | – | – | – | CN1C(=O)CCC1c1c[nH]c2c(C(N)=O)cc(-c3ccccc3)cc12 (stereo not drawn) | –
6 | – | – | 63.1 nM | – | – | – | – | – | – | CS(=O)(=O)CCc1c[nH]c2c(C(N)=O)cc(-c3ccccc3)cc12 | –
7 | 31.8 ×10⁻⁶ cm/s | 200 nM | 31.6 nM | 36 µM (≈ 18.4 µg/mL) | 0.43 L/kg | 1.18 h | 53% | 2030 ng·h/mL | 8.9 mL/min/kg | NC(=O)c1cc(-c2ccccc2)cc2c(C3CCN(S(=O)(=O)CCCN4CCOCC4)CC3)c[nH]c12 | inhibition in vivo at 50 µmol/kg (Rattus norvegicus [11]): 30%
8 | – | – | 126 nM | – | – | – | – | – | – | CC(=O)CCc1c[nH]c2c(C(N)=O)cc(-c3ccccc3)cc12 | –
9 | 0.3 ×10⁻⁶ cm/s | 140 nM | 7.94 nM | 33 µM (≈ 14.1 µg/mL) | 3 L/kg | 4.43 h | 3% | 48 ng·h/mL | 14 mL/min/kg | NCCS(=O)(=O)N1CCC(c2c[nH]c3c(C(N)=O)cc(-c4ccccc4)cc23)CC1 | –
10 | – | – | 20 nM | – | – | – | – | – | – | CC1(C)CC(c2c[nH]c3c(C(N)=O)cc(-c4ccccc4)cc23)NC1=O (stereo not drawn) | –
11 | – | – | 158 nM | – | – | – | – | – | – | NC(=O)c1cc(-c2ccccc2)cc2c(C3CCCS(=O)(=O)C3)c[nH]c12 (stereo not drawn) | –
12 | 31 ×10⁻⁶ cm/s | – | 7.94 nM | 41 µM (≈ 20.4 µg/mL) | – | – | – | – | – | NC(=O)c1cc(-c2ccccc2)cc2c(C3CCN(S(=O)(=O)CCN4CCOCC4)CC3)c[nH]c12 | –
13 | 33 ×10⁻⁶ cm/s | 110 nM | 7.94 nM | – | 7.2 L/kg | 2.34 h | 115% | 1430 ng·h/mL | 51.1 mL/min/kg | CC1(C)CC(c2c[nH]c3c(C(N)=O)cc(-c4ccccc4)cc23)CCS1(=O)=O (stereo not drawn) | solubility kinetic [12]: 39 µM (≈ 15.5 µg/mL)
14 | 27.7 ×10⁻⁶ cm/s | 80 nM | 10 nM | 130 µM (≈ 47.9 µg/mL) | 2.8 L/kg | 1.58 h | 97% | 904 ng·h/mL | 35 mL/min/kg | NC(=O)c1cc(-c2ccccc2)cc2c(C3CCS(=O)(=O)CC3)c[nH]c12 | AUC [13]: 753 ng·h/mL; ED50 (Canis familiaris): 2.9 µmol/kg; half-life [14]: 0.949 h; Vd [15]: 1.54 L/kg; clearance [16]: 23.6 mL/min/kg; bioavailability [17]: 52.6%; ED50 (Rattus norvegicus [18]): 7.6 µmol/kg
